# High-throughput results deposited in PubChem BioAssay by several laboratories.
# Lmaj promast: inhibitors of Leishmania major promastigote growth. Leishmania major promastigotes, resazurin fluorescence viability. inhibition, % at 10 µM. hit rate 9% among 200,000. AID 1063; in the data active means inhibition above about 50%;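 further: promastigotes grown with compound for 44 hours at 28 °C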
# TNAP act hiacc: TNAP (human) activation, high acceptor | purified TNAP, CDP-star luminescence, 1 M DEA, 30 min; hits give high values; 0 = EDTA background, 1 = DMSO-only activity | activation factor at 20 µM | 200,000 tested, under 10 active;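 active means activation factor at least 2 at 20 µM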
# Target sequence (P05186 whole entry, looked up): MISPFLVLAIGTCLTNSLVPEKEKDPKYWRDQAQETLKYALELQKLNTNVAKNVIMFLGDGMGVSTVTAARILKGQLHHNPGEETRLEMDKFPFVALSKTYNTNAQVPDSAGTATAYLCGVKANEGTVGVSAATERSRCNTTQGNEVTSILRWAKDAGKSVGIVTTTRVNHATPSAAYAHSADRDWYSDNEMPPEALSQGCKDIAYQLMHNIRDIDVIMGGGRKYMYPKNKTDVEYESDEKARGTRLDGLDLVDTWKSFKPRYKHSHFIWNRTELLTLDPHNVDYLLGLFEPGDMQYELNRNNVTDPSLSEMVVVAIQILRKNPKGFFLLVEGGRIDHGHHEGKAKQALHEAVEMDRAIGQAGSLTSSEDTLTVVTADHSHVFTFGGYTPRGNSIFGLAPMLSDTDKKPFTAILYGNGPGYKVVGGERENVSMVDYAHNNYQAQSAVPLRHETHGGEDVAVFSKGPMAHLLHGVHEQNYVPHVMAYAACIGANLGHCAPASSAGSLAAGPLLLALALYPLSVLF
#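 Control set: EDTA negative control, DMSO positive control / Assay system: human TNAP / Quantity: TNAP 1/800 final / Evaluation: TNAP activation factor scaled between EDTA and DMSO control wells / Measured by: luminescent substrate turnover signal / Compound dosing: one dose, 20 µM / Times: 30 min enzyme reaction at room temperature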
# PTEN del growth: growth suppressors of cells with PTEN tumor suppressor deletion. HCT116 PTEN-null viability, CellTiter-Glo, 60 h; hits give low values. hit rate 1.2% among 140,000. viability, % at 10 µM;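 active means viability at or below a set limit, 4 SD under the median of all tested compounds, cut at about 3.7% in these data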;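 further: PTEN knockout HCT116 line with beta catenin targeted HCT116 as companion control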
# TNAP inh hi DEA: inhibitors of human TNAP at high phosphate acceptor concentration | P05186 | purified TNAP, CDP-star luminescence, 1 M DEA | inhibition, % at 20 µM | hit rate 0.03% among 200,000;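 active means over 50% inhibition of tissue-nonspecific alkaline phosphatase at 20 µM in the single-dose screen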;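 further: plate controls were DMSO wells for no effect and EDTA-quenched wells as full inhibition for full effect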
# bCat KO growth: beta-catenin-lacking colon tumor cell growth suppression; viability, % at 10 µM; hit rate 1.5% among 140,000; HCT116 beta-catenin knockout viability, CellTiter-Glo, 60 h; hits give low values;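 active means viability at or under a set limit, the compound median less 4 SD, cut at about 6% in these data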;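 further: 0% = Hyamine 1622 control at 20 µM and 100% = untreated cell control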
# TNAP inh noacc: blocks human TNAP activity with no phosphate acceptor present | P05186 | purified TNAP, CDP-star luminescence, 30 min | inhibition, % at 20 µM | hit rate 0.26% among 200,000 | AID 1012;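 active means tissue-nonspecific alkaline phosphatase inhibition above about 50% at 20 µM in the single-dose screen, limit read from the data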;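 further: 0% = DMSO negative control and 100% = EDTA positive control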
# The depositor's hits bear a star; x = no result given. In the library only some 9.6% were active in any assay of this set; here they are far more common.
SMILES,Lmaj promast,TNAP act hiacc,PTEN del growth,TNAP inh hi DEA,bCat KO growth,TNAP inh noacc
Cc1cccc(NC(=O)NC2CC3CCC(C2)N3Cc2ccco2)c1 (stereo not given),8,1.1,x,-5,x,-8
CCCCNc1nc(N(C)c2ccccc2)nc(-n2ccnc2)n1,98*,1.1,70,-6,79,-4
O=C(/C=C\c1cn(-c2ccccc2)nc1-c1ccccc1)Nc1nccs1,-4,1,1.2*,-3,1.6*,-15
O=C(/C=C/c1ccccc1Cl)NC(=S)Nc1ccccc1C(=O)NC1CCCCC1,98*,1,74,-2,81,-9
Cc1cc(C)n(CC(=O)N/N=C/c2ccc([N+](=O)[O-])s2)n1,99*,0.9,x,10,x,-1
CCCCOC(=O)C1=C(C)Nc2ncnn2C1c1ccc(OC)c(OC)c1 (stereo not given),75*,1.1,91,-6,94,-8
C[C@@H](O)C1NC(=O)[C@H](CCCCN)NC(=O)c2cc([N+](=O)[O-])cc(I)c2OCC[C@@H](C(N)=O)NC1=O (stereo not given in full),-5,1,102,0,98,-4
COc1ccc2oc(=O)c(-c3ccccc3C(=O)N3CCOCC3)cc2c1,-3,1,98,4,91,-10
COc1ccc(/C=N\NC(=O)c2cc(O)c(O)c(O)c2)cc1CN1CCN(c2ccc(F)cc2)CC1,-15,0.9,78,9,81,-21
Cc1cccnc1NC1CCCCC1,-3,1,x,1,x,0
Clc1cccc(-c2cc3nc4c(c(NCc5ccco5)n3n2)CCCC4)c1,53*,1.1,68,-9,78,-10
Cc1ccc(Sc2nc3c(c(=O)[nH]c(=O)n3C)n2CCc2ccccc2)cc1,10,1.1,2.8*,-7,11,-4
Cc1ccnc(NC(c2cccnc2)c2ccc3cccnc3c2O)c1 (stereo not given),98*,1.1,x,-6,x,-20
CC(=O)Nc1ccc(NC(=O)C(C)OC(=O)CN(C)S(=O)(=O)c2ccc(Cl)cc2)cc1 (stereo not given),-1,1,89,-4,88,-18
CCN(Cc1ccncc1)Cc1nc(-c2ccc(C(=O)OC)cc2)no1,48,1,x,-4,x,-3
Cc1cccc(NC(=S)NNC(=O)c2ccc(O)cc2O)c1C,71*,1,x,-2,x,-116
O=[N+]([O-])c1ccc(C[n+]2cc(-c3ccccc3)n3c2CCCCC3)cc1,0,1,x,1,x,-2
COc1cccc(C(C(=O)NC(C)(C)C)N(Cc2ccco2)C(=O)CCC(=O)Nc2cc(C)on2)c1OC (stereo not given),-6,1.1,x,-8,x,-10
CC(=O)Oc1cc2cccc(OC(C)=O)c(=O)c2c(OC(C)=O)c1OC(C)=O,-12,0.8,x,22,x,-26
CC(C)CC(NC(N)=O)C(=O)NCc1ccccc1Cl (stereo not given),-3,1,x,-4,x,-16
CCCS(=O)(=O)N1CCC(C(=O)NCCN(C)Cc2ccccc2)CC1,61*,1,91,-2,94,-6
Oc1ccc(/C=N/n2c(-c3ccco3)csc2=Nc2cccnc2)c(O)c1,99*,1,31,-3,31,-7
Cc1ccc(Cn2ccc(=O)c(OCc3c(Cl)cccc3Cl)c2C)cc1,97*,1,40,-1,19,-13
O=C(NCCCN1CCOCC1)c1ccc(Br)cc1,52*,1,90,-3,91,-16
COC(=O)c1sc2ccccc2c1NC(=O)c1ccc(S(=O)(=O)N2CCCC(C)C2)cc1 (stereo not given),8,1,62,-2,81,-17
SMILES,Lmaj promast,TNAP act hiacc,PTEN del growth,TNAP inh hi DEA,bCat KO growth,TNAP inh noacc
COC(=O)c1cc(COc2ccc3c4c(c(=O)oc3c2)CCC4)c(C)o1,-5,1,95,-3,97,-13
S=C(c1ccc2c(c1)OCO2)N1CCCCCC1,-6,1,101,1,99,-6
CCN(CC)c1ccc(/C=N/NC(=O)c2cccc(S(=O)(=O)N3CCOCC3)c2)cc1,73*,1,76,0,78,4
COC(=O)c1cc(-c2ccc(OC)c(OC)c2)n[nH]1,0,1,89,0,92,9
COc1ccc(C)cc1S(=O)(=O)N(CC(=O)Nc1cc([N+](=O)[O-])ccc1C)c1ccc(C)c(C)c1,99*,1,74,-2,77,-19
NS(=O)(=O)c1ccc(NC(=S)Nc2ccc(F)c(F)c2)cc1,39,1,84,0,89,14
